Here are results for ten molecules from ChEMBL document CHEMBL4325855 (Eur J Med Chem, 2019).

pKd: −log10 of the molar value. Activity calls are given as the source filed them. The calls are words filed in the database; no cut-off is given here.

Data set [1] addresses T1, High affinity nerve growth factor receptor (Homo sapiens, UniProt P04629). Nature of the data set: Inhibition of ligand binding to human partial length TRKA (G475 to G790 residues) expressed in HEK293 cells at 10 uM measured after 1 hr by Kinomescan method relative to control. It is filed as cell-based. The gist of the method:
(§1)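 Binding ran 1 h at room temperature. Kinase not bound to compound was captured by an immobilized affinity ligand and measured by qPCR, in duplicate.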
Target sequence in this assay (P04629 33-796 limits assumed): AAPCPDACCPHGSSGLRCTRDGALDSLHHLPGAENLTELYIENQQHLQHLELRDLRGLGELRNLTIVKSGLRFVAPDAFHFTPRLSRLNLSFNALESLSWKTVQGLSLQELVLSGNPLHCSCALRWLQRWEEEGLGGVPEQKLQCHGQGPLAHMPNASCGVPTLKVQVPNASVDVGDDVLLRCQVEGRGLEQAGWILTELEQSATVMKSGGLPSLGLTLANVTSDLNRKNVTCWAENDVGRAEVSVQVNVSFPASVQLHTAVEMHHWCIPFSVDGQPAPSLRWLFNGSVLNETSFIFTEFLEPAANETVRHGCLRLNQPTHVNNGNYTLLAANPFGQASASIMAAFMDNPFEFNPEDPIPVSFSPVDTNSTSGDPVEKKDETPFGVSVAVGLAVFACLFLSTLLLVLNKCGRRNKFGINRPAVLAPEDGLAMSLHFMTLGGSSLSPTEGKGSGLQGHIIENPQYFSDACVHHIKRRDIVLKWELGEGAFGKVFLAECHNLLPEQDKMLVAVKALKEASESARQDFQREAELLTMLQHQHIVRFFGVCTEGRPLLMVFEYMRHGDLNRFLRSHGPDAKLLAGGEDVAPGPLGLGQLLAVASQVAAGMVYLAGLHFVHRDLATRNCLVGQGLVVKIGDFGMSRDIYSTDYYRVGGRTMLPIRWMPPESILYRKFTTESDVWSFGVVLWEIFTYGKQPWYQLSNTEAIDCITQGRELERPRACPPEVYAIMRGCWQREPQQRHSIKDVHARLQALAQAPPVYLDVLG

Data set [2] has as its target T2, Mitogen-activated protein kinase 10 (Homo sapiens, UniProt P53779). The data set is described as follows: Inhibition of ligand binding to human partial length JNK3 (V28 to Q422 residues) expressed in HEK293 cells at 10 uM measured after 1 hr by Kinomescan method relative to control. Type of data set: cell-based. The gist of the method: as §1
Data set [3] addresses T1, High affinity nerve growth factor receptor. Nature of the data set: Binding affinity to human partial length TRKA (G475 to G790 residues) expressed in HEK293 cells measured after 1 hr by Kinomescan method. It is filed as cell-based.
Target sequence in this assay (P04629 whole entry, the tested form may be a part): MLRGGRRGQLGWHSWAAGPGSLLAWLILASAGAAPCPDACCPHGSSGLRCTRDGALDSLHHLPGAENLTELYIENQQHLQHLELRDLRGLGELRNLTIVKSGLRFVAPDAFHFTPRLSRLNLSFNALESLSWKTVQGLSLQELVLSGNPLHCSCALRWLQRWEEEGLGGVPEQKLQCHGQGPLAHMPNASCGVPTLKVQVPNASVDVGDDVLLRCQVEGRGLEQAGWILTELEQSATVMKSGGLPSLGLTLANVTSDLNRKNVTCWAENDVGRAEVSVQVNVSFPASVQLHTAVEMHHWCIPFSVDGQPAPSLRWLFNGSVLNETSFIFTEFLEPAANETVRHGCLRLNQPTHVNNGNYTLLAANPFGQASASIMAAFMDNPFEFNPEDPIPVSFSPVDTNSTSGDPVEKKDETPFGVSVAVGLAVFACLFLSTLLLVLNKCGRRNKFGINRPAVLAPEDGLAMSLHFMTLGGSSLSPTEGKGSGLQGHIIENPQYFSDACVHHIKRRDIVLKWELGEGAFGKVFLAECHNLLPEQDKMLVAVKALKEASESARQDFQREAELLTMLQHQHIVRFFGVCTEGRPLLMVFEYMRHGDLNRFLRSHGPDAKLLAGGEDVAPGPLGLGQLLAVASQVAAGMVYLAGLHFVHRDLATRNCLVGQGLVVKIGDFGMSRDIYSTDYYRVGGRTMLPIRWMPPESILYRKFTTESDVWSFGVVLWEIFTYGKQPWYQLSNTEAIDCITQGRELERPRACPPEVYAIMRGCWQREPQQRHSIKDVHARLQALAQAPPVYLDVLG
The target of data set [4] is T3, Mitogen-activated protein kinase 8 (Homo sapiens, UniProt P45983). Nature of the data set: Inhibition of ligand binding to human full-length JNK1 (M1 to Q384 residues) expressed in HEK293 cells at 10 uM measured after 1 hr by Kinomescan method relative to control. It is filed as cell-based. The procedure, abridged: as §1
Data set [5] addresses T4, c-Jun N-terminal kinase, JNK (Homo sapiens, UniProt P45983+P53779+P45984). Nature of the data set: Inhibition of JNK in human MONO-MAC-6 cells assessed as reduction in LPS-induced IL6 production preincubated for 30 mins followed by LPS-stimulation and measured after 24 hrs by ELISA. It is filed as cell-based. The procedure, abridged:
(§2)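 MonoMac-6 cells, 2 × 10^5/well in medium with 3% endotoxin-free FBS, were pretreated 30 min with compound or DMSO, then stimulated with 250 ng/ml LPS for 24 h. IL-6 in the supernatant was measured by human IL-6 ELISA. IC50 came from percent inhibition vs log concentration (at least five points); triplicate samples, representative of three experiments.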
(In general: ELISA stands for enzyme-linked immunosorbent assay.)

For data set [6], the target named is T4, c-Jun N-terminal kinase, JNK. The data set is described as follows: Inhibition of JNK in human THP1-Blue cells assessed as reduction in LPS-induced NFkappaB/AP1 activation preincubated for 30 mins followed by LPS-stimulation and measured after 24 hrs by quanti-blue staining based alkaline phosphatase reporter gene assay. It is filed as cell-based. A general note: Reporter assays use an easily measured gene product as a stand-in for the process of interest.

A short description of data set [7]: Lipophilicity, log P of the compound. Type of data set: physicochemical. Conditions: octanol/water.
The target in data set [8] is Casein kinase I isoform delta (Homo sapiens) (UniProt P48730). The data set is described as follows: Inhibition of ligand binding to human full-length CK1delta (M1 to K409 residues) expressed in bacterial expression system at 10 uM measured after 1 hr by Kinomescan method relative to control. The gist of the method:
as §1

For data set [9], the target named is T5, Mitogen-activated protein kinase 9 (Homo sapiens, UniProt P45984). The data set is described as follows: Inhibition of ligand binding to human full-length JNK2 (M1 to Q382 residues) expressed in HEK293 cells at 10 uM measured after 1 hr by Kinomescan method relative to control. It is filed as cell-based. The procedure, abridged: as §1
Target sequence in this assay (P45984 whole entry, looked up, the tested form may be a part): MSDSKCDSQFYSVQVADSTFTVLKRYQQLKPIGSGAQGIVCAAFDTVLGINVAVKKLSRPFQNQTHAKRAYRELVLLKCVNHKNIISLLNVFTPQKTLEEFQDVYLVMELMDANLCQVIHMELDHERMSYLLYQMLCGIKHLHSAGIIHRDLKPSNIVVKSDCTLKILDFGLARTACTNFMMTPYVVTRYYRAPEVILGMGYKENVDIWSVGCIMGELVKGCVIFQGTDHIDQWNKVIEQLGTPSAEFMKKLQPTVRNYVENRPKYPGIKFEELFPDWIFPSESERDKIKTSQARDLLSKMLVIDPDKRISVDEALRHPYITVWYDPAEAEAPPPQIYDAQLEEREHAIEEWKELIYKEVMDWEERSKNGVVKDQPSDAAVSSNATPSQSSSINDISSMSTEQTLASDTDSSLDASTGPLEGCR
A short description of data set [10]: Cytotoxicity against human THP1-Blue cells assessed as effect on cell viability up to 50 uM after 24 hrs by CellTiter-Glo luminescent cell viability assay. It is filed as cell-based. The procedure, abridged: (§3)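 Viability of MonoMac-6 and THP-1Blue cells was tested with compound up to 50 µM for 24 h at 37 °C, 5% CO2. After 30 min equilibration to room temperature, CellTiter-Glo reagent was added and luminescence read. IC50 was derived from percent inhibition vs log concentration, at least five points.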

In data set [11] the target is T4, c-Jun N-terminal kinase, JNK. The data set is described as follows: Inhibition of JNK in human MONO-MAC-6 cells assessed as reduction in LPS-induced IL6 production at <40 uM preincubated for 30 mins followed by LPS-stimulation and measured after 24 hrs by ELISA. It is filed as cell-based. The gist of the method: as §2
The target of data set [12] is T3, Mitogen-activated protein kinase 8. Nature of the data set: Binding affinity to human full-length JNK1 (M1 to Q384 residues) expressed in HEK293 cells at <40 uM after 1 hr by Kinomescan method. It is filed as cell-based. The gist of the method:
(§4)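 Competition binding on a phage-display/cell-expressed kinase platform; each compound incubated with kinase 1 h at room temperature. Unbound kinase was captured on an immobilized affinity ligand and quantified by qPCR. […] N.A. means no inhibition below 40 µM.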

Data set [13] deals with T2, Mitogen-activated protein kinase 10. The data set is described as follows: Binding affinity to human partial length JNK3 (V28 to Q422 residues) expressed in HEK293 cells at <40 uM after 1 hr by Kinomescan method. Type of data set: cell-based. The procedure, abridged:
as §4

For data set [14], the target named is T5, Mitogen-activated protein kinase 9. The data set is described as follows: Binding affinity to human full-length JNK2 (M1 to Q382 residues) expressed in HEK293 cells at <40 uM after 1 hr by Kinomescan method. Type of data set: cell-based. The gist of the method:
as §4
Target sequence in this assay (P45984 whole entry, looked up, the tested form may be a part): as above

In data set [15] the test system is MONO-MAC-6. The data set is described as follows: Cytotoxicity against human MONO-MAC-6 cells assessed as effect on cell viability up to 50 uM after 24 hrs by CellTiter-Glo luminescent cell viability assay. Conditions: mono-mac-6, 24 h. It is filed as cell-based. The gist of the method: as §3
In general terms: Cellular ATP, detected with luciferase, serves as a proxy for viable cell number.

Data set [16] concerns the target T4, c-Jun N-terminal kinase, JNK. Nature of the data set: Inhibition of JNK in human THP1-Blue cells assessed as reduction in LPS-induced NFkappaB/AP1 activation at <40 uM preincubated for 30 mins followed by LPS-stimulation and measured after 24 hrs by quanti-blue staining based alkaline phosphatase reporter gene assay. It is filed as cell-based. The procedure, abridged:
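THP-1Blue monocytes carry a secreted alkaline phosphatase reporter under an NF-κB/AP-1-inducible promoter and were grown in RPMI 1640 with 10% FBS plus Zeocin and blasticidin selection. Cells, 2 × 10^5/well, were pretreated 30 min with compound or DMSO, then given 250 ng/ml LPS for 24 h. Supernatant phosphatase was read with QUANTI-Blue at 655 nm against LPS controls; IC50 calculated.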

The target in data set [17] is T3, Mitogen-activated protein kinase 8. Nature of the data set: Binding affinity to human full-length JNK1 (M1 to Q384 residues) expressed in HEK293 cells measured after 1 hr by Kinomescan method. It is filed as cell-based. The procedure, abridged: (§5)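 Competition binding on a phage-display/cell-expressed kinase platform; each compound incubated with kinase 1 h at room temperature. Unbound kinase was captured on an immobilized affinity ligand and quantified by qPCR. N.A. means no inhibition below 40 µM.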

Data set [18] deals with BDNF/NT-3 growth factors receptor (Homo sapiens, UniProt Q16620). The data set is described as follows: Binding affinity to human partial length TRKB (Q547 to G838 residues) expressed in HEK293 cells measured after 1 hr by Kinomescan method. Type of data set: cell-based.
Data set [19] deals with T5, Mitogen-activated protein kinase 9. The data set is described as follows: Binding affinity to human full-length JNK2 (M1 to Q382 residues) expressed in HEK293 cells measured after 1 hr by Kinomescan method. It is filed as cell-based. The gist of the method: as §5
Target sequence in this assay (P45984 whole entry, the tested form may be a part): as the sequence (P45984 whole entry, looked up, the tested form may be a part) above
Data set [20] concerns Transcription factor AP-1 (Homo sapiens). Nature of the data set: Inhibition of LPS-induced c-Jun phosphorylation at ser73 residues in human MONO-MAC-6 cells at 6.25 to 50 uM preincubated for 30 mins followed by LPS-stimulation and measured after 30 mins by Western blot analysis.
For data set [21], the target named is T2, Mitogen-activated protein kinase 10. The data set is described as follows: Binding affinity to human partial length JNK3 (V28 to Q422 residues) expressed in HEK293 cells measured after 1 hr by Kinomescan method. It is filed as cell-based. The procedure, abridged:
as §5

T2 sequence (P53779 whole entry, the tested form may be a part): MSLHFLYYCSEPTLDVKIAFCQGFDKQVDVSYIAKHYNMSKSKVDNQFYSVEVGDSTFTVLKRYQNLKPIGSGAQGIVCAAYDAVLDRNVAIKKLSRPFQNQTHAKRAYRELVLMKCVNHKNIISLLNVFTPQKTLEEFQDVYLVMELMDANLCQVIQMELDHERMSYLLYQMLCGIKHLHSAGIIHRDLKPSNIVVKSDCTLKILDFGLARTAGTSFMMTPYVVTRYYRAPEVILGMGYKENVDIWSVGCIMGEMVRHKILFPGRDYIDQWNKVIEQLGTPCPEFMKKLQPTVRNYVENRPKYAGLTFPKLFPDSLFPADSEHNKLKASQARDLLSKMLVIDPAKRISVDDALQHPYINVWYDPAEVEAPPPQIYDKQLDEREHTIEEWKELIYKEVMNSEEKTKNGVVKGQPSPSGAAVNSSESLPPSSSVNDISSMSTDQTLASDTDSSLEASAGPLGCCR
T3 sequence (P45983 whole entry, the tested form may be a part): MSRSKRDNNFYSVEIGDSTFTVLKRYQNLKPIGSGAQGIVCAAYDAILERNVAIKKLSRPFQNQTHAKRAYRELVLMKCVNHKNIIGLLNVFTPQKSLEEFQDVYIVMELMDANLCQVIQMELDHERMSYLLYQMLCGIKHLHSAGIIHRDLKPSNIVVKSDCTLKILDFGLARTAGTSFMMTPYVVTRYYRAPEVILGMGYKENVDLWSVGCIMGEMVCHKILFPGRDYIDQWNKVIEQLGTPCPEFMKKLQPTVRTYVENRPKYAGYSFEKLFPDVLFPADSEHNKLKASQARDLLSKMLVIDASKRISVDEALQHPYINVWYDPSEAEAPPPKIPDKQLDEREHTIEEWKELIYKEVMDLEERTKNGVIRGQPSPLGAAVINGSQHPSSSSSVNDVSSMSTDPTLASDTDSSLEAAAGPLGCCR
Sequence of Casein kinase I isoform delta (Homo sapiens) (P48730 whole entry, looked up, the tested form may be a part, canonical isoform): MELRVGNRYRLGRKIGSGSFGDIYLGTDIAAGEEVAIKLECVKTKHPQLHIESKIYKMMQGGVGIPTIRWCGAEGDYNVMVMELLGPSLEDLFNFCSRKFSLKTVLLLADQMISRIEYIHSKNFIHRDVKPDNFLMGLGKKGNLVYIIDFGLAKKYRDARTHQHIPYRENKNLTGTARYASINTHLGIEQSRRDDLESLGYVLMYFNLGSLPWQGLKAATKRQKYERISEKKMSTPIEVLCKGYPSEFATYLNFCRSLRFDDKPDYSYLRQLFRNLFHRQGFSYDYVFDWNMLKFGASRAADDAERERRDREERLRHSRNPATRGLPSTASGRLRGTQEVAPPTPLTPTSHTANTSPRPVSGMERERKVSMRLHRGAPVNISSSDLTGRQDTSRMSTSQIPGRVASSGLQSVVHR
Sequence of BDNF/NT-3 growth factors receptor (Q16620 whole entry, the tested form may be a part): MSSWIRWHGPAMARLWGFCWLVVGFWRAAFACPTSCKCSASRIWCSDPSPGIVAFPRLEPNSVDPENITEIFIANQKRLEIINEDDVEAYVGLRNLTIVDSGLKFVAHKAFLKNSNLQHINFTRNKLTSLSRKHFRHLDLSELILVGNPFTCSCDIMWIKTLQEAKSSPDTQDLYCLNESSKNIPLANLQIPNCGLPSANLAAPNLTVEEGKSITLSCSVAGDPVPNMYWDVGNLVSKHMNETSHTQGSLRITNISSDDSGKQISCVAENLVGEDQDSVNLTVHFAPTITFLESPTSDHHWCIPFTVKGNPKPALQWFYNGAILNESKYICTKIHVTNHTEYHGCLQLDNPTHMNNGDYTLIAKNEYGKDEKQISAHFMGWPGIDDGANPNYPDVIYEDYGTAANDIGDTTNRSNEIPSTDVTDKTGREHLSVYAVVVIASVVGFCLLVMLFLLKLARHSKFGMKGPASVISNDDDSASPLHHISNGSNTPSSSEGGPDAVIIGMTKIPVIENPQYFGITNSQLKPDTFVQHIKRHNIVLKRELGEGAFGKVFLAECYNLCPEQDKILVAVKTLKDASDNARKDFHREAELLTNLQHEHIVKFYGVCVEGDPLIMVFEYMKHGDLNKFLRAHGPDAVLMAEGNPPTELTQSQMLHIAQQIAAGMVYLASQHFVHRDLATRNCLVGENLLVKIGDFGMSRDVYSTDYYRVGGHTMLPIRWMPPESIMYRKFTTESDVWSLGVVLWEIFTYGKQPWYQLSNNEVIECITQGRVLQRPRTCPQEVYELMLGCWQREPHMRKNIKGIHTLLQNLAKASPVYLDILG

As to `O=c1c2ccccc2nc2n1-c1ccccc1/C2=N\O`, the inhibition (as a rule, the change of the read-out against control, counted positive when it falls) in data set [1] was greater than 90%; in data set [2], greater than 90%; in data set [4], greater than 90%; in data set [5] it was “Dose-dependent effect”; in data set [6] it was “Dose-dependent effect”; in [8], greater than 90%. Also, the inhibition in data set [9] was greater than 90%. Moreover, the pKd (in general, −log10 of the Kd, conventionally taken in molar units) in [3] is 5.96. The logP (in general, the decadic logarithm of the partition coefficient of the neutral form, usually between octanol and water) in data set [7] was 2.92.

Consider `C=CCO/N=C1\c2ccccc2-c2nc3ccccc3nc21`, for which the Activity result in data set [10] and in data set [15] was “Non-Toxic” in each case. Further, the inhibition entry in [11] and in data set [16] was “inactive” each time. Moreover, the outcome in data set [12], in data set [13] and in data set [14] was inactive.

In the case of `[Na+].[O-]/N=C1/c2ccccc2-c2nc3c(Cl)cc(Cl)cc3nc21`, the Activity result in [10] and in [15] was “Non-Toxic” each time. The inhibition entry in data set [11] and in [16] was “inactive” each time. Further, the result in [12], in [13] and in [14] was inactive.

With `O/N=C1\c2ccccc2-c2nc3ccccc3nc21`, the logP in data set [7] was determined as 4.04.

Turning to `CO/N=C1\c2ccccc2-c2nc3ccccc3nc21`, the Activity result in [10] and in data set [15] was “Non-Toxic” in each case. The inhibition result in [11] and in data set [16] was “inactive” in each case. Besides, the outcome in data set [12], in data set [13] and in [14] was inactive.

In the case of `CCO/N=C1\c2ccccc2-c2nc3ccccc3nc21`, the Activity entry in data set [10] and in [15] was “Non-Toxic” in each case. Further, the inhibition entry in [11] and in data set [16] was “inactive” each time. The result in data set [12], in [13] and in data set [14] was inactive.

Consider `[Na+].[O-]/N=C1/c2ccccc2-c2nc3ccc(C(F)(F)F)cc3nc21`, for which the Activity result in [10] and in data set [15] was “Non-Toxic” in each case. For the same molecule, the inhibition result in data set [11] and in data set [16] was “inactive” in each case. In addition, the outcome in [12], in data set [13] and in data set [14] was inactive.

Turning to `c1ccc(CO/N=C2\c3ccccc3-c3nc4ccccc4nc32)cc1`, the Activity entry in [10] and in data set [15] was “Non-Toxic” in each case. Further, the inhibition result in data set [11] and in data set [16] was “inactive” in each case. The result in [12], in data set [13] and in data set [14] was inactive.

Turning to `O=C1c2ccccc2-n2c1nc1ccccc1c2=O` [TRYPTANTHRIN], the pKd in [3] is 5.04; in [17] it was 4.64; in data set [18], 5.14. The result in data set [13] and in data set [14] was inactive.

Turning to `CCOC(=O)CO/N=C1\c2ccccc2-c2nc3ccccc3nc21`, the Activity result in [10] and in data set [15] was “Non-Toxic” throughout. The IC50 (as a rule, the concentration that inhibits the measured activity by half) was 3300 nM in data set [5] and 2500 nM in data set [6]. Further, the inhibition result in [5] and in data set [6] was “Dose-dependent effect” each time. Moreover, the pKd in data set [17] is 7.66; in data set [19] it was 6.13; in data set [21] it was 7.12. Also, in data set [20], the inhibition entry was “Active”.
